Data published in ChEMBL document CHEMBL1926593, “Studies on the synthesis and antibacterial activity of 3,6-disubstituted 1,2,4-triazolo[3,4-b]1,3,4-thiadiazoles” (2012).
≈ marks a conversion by molar mass, not a printed value. Calls of active or inactive are those of the source. The rule behind the calls is not given here.

Key:
Bacillus cereus [1] = test: Antibacterial activity against drug-sensitive Bacillus cereus ATCC 10876 by broth microdilution method; assay type: functional
Summary of the method: (§1)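 Broth microdilution per CLSI recommendation. MIC is the lowest concentration with no visible growth. MBC is the lowest concentration giving >99.9% reduction in CFU of the initial inoculum. Ampicillin, cefuroxime and vancomycin served as reference agents.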

Micrococcus luteus = test: Antibacterial activity against drug-sensitive Micrococcus luteus ATCC 10240 by broth microdilution method; assay type: functional; summary of the method: as §1
Staphylococcus aureus [2] = test: Antibacterial activity against methicillin-resistant Staphylococcus aureus ATCC 14001 by broth microdilution method; assay type: functional
Summary of the method: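 Broth microdilution following CLSI recommendations. MIC was read as the lowest concentration giving no visible growth. Ampicillin, cefuroxime and vancomycin were the reference antibacterials.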

Staphylococcus aureus [3] = test: Ratio of MBC to MIC for methicillin-resistant Staphylococcus aureus ATCC 14001; assay type: functional
Summary of the method: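 Broth microdilution following CLSI recommendations. MIC was the lowest concentration with no visible growth. MBC was the lowest concentration giving a >99.9% reduction in CFU relative to the initial inoculum. The ratio was taken from these two values.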

Bacillus subtilis [4] = test: Ratio of ampicillin MIC to compound MIC for drug-sensitive Bacillus subtilis ATCC 6633 by broth microdilution method; assay type: functional
Bacillus cereus [5] = test: Ratio of ampicillin MIC to compound MIC for drug-sensitive Bacillus cereus ATCC 10876 by broth microdilution method; assay type: functional
Bacillus cereus [6] = test: Ratio of cefuroxime MIC to compound MIC for drug-sensitive Bacillus cereus ATCC 10876 by broth microdilution method; assay type: functional
Escherichia coli = test: Antibacterial activity against drug-sensitive Escherichia coli ATCC 25922 by broth microdilution method; assay type: functional, organism-based; summary of the method: as §1
Klebsiella pneumoniae = test: Antibacterial activity against drug-sensitive Klebsiella pneumoniae ATCC 13883 by broth microdilution method; assay type: functional, organism-based; summary of the method: as §1
Proteus mirabilis = test: Antibacterial activity against drug-sensitive Proteus mirabilis ATCC 12453 by broth microdilution method; assay type: functional, organism-based; summary of the method: as §1
Pseudomonas aeruginosa = test: Antibacterial activity against drug-sensitive Pseudomonas aeruginosa ATCC 9027 by broth microdilution method; assay type: functional, organism-based; summary of the method: as §1
Staphylococcus aureus [7] = test: Antibacterial activity against drug-sensitive Staphylococcus aureus ATCC 25923 by broth microdilution method; assay type: functional; summary of the method: as §1
Staphylococcus aureus [8] = test: Antibacterial activity against drug-sensitive Staphylococcus aureus ATCC 6538 by broth microdilution method; assay type: functional; summary of the method: as §1
[9] = test system: Staphylococcus epidermidis; test: Antibacterial activity against drug-sensitive Staphylococcus epidermidis ATCC 12228 by broth microdilution method; assay type: functional; summary of the method: as §1
Bacillus subtilis [10] = test: Antibacterial activity against drug-sensitive Bacillus subtilis ATCC 6633 by broth microdilution method; assay type: functional; summary of the method: as §1

Structure (SMILES) | MIC (Bacillus cereus [1]) [µg/mL] | MBC (Micrococcus luteus) [µg/mL] | MIC (Micrococcus luteus) [µg/mL] | MBC (Staphylococcus aureus [2]) [µg/mL] | MIC (Staphylococcus aureus [2]) [µg/mL] | Ratio (Staphylococcus aureus [3]) | Ratio (Bacillus subtilis [4]) | Ratio (Bacillus cereus [5]) | Activity (Escherichia coli) | Activity (Klebsiella pneumoniae) | Activity (Proteus mirabilis) | Activity (Pseudomonas aeruginosa) | MBC (Staphylococcus aureus [7]) [µg/mL] | MIC (Staphylococcus aureus [7]) [µg/mL] | MBC (Staphylococcus aureus [8]) [µg/mL] | MIC (Staphylococcus aureus [8]) [µg/mL] | MBC [9] [µg/mL] | MIC [9] [µg/mL] | MBC (Bacillus subtilis [10]) [µg/mL] | MIC (Bacillus subtilis [10]) [µg/mL] | also measured
CC1(C)S[C@@H]2[C@H](NC(=O)[C@H](N)c3ccccc3)C(=O)N2[C@H]1C(=O)O [AMPICILLIN] | 62.5 (≈ 179 µM) | – | – | – | – | – | – | – | – | – | – | – | – | – | – | – | – | – | – | – | –
Clc1ccc(-c2nnc3sc(Nc4ccc(Br)cc4)nn23)cc1 | 15.6 (≈ 38.4 µM) | 15.6 (≈ 38.4 µM) | 15.6 (≈ 38.4 µM) | 125 (≈ 307 µM) | 7.81 (≈ 19.2 µM) | 16 | 8 | 4 | inactive | inactive | inactive | inactive | 31.2 (≈ 76.8 µM) | 1.95 (≈ 4.79 µM) | 31.2 (≈ 76.8 µM) | 0.98 (≈ 2.41 µM) | 1.95 (≈ 4.79 µM) | 1.95 (≈ 4.79 µM) | 1.95 (≈ 4.79 µM) | 1.95 (≈ 4.79 µM) | Ratio (Bacillus cereus [6]): 2; MBC (Bacillus cereus [1]): 15.6 µg/mL (≈ 38.4 µM)
CO/N=C(\C(=O)N[C@@H]1C(=O)N2C(C(=O)O)=C(COC(N)=O)CS[C@H]12)c1ccco1 [CEFUROXIME] | 31.2 (≈ 73.6 µM) | – | 0.98 (≈ 2.31 µM) | – | – | – | – | – | – | – | – | – | – | 0.49 (≈ 1.15 µM) | – | 0.98 (≈ 2.31 µM) | – | 0.24 (≈ 0.566 µM) | – | 15.6 (≈ 36.8 µM) | –
Clc1ccccc1-c1nnc2sc(Nc3ccc(Br)cc3)nn12 | 7.81 (≈ 19.2 µM) | 7.81 (≈ 19.2 µM) | 7.81 (≈ 19.2 µM) | 15.6 (≈ 38.4 µM) | 1.95 (≈ 4.79 µM) | 8 | 8 | 8 | inactive | inactive | inactive | inactive | 15.6 (≈ 38.4 µM) | 1.95 (≈ 4.79 µM) | 62.5 (≈ 154 µM) | 7.81 (≈ 19.2 µM) | 3.91 (≈ 9.61 µM) | 0.98 (≈ 2.41 µM) | 15.6 (≈ 38.4 µM) | 1.95 (≈ 4.79 µM) | MBC (Bacillus cereus [1]): 15.6 µg/mL (≈ 38.4 µM)
Clc1ccc(Nc2nn3c(-c4ccccc4)nnc3s2)cc1 | 15.6 (≈ 47.7 µM) | 15.6 (≈ 47.7 µM) | 7.81 (≈ 23.8 µM) | 62.5 (≈ 191 µM) | 1.95 (≈ 5.95 µM) | 32 | 8 | 4 | inactive | inactive | inactive | inactive | 31.2 (≈ 95.3 µM) | 3.91 (≈ 11.9 µM) | 31.2 (≈ 95.3 µM) | 15.6 (≈ 47.7 µM) | 3.91 (≈ 11.9 µM) | 0.98 (≈ 2.99 µM) | 7.81 (≈ 23.8 µM) | 1.95 (≈ 5.95 µM) | Ratio (Bacillus cereus [6]): 2; MBC (Bacillus cereus [1]): 15.6 µg/mL (≈ 47.7 µM)
